Laboratory results as given in ChEMBL document CHEMBL1124418, “Antitumor agents. 100. Inhibition of human DNA topoisomerase II by cytotoxic ether and ester derivatives of podophyllotoxin and alpha-peltatin” (1989).
≈ marks a conversion by molar mass, not a printed value.

Assays:
[1] = Compound was tested for in vitro cytotoxicity in KB cells after 3 days of incubation; format: functional; details: Homo sapiens, 72 h, read-out: ED50 (the source's name)
Outline: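 KB human tumor cells exposed to drug for 3 days; read-out was cell number. ED50 was taken as the drug concentration giving 50% reduction in cell number. Values are marked as preliminary.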

[2] = molecular target: DNA topoisomerase II (Homo sapiens) (UniProt P11388+Q02880); experiment: Compound was tested for inhibition against human DNA topoisomerase II; format: protein assay; design: concentration or dose not given beside the values; details: concentration not given here

Structure (SMILES) | EC50 [1] | inhibition [2]
COc1cc([C@@H]2c3cc4c(c(OC(=O)Cc5ccccc5)c3C[C@H]3COC(=O)[C@@H]32)OCO4)cc(OC)c1O | 0.01 µg/mL (≈ 0.0193 µM) | –
C/C=C\C(=O)O[C@@H]1c2cc3c(cc2[C@@H](c2cc(OC)c(O)c(OC)c2)[C@H]2C(=O)OC[C@@H]21)OCO3 | 0.9 µg/mL (≈ 1.92 µM) | –
COc1cc([C@@H]2c3cc4c(cc3[C@@H](O)[C@H]3COC(=O)[C@H]23)OCO4)cc(OC)c1O [4'-DEMETHYLEPIPODOPHYLLOTOXIN] | 0.06 µg/mL (≈ 0.15 µM) | 50%
COc1cc([C@@H]2c3cc4c(c(OC(=O)CCC(=O)O)c3C[C@H]3COC(=O)[C@@H]32)OCO4)cc(OC)c1O | 0.01 µg/mL (≈ 0.02 µM) | 0%
COc1cc([C@@H]2c3cc4c(cc3[C@@H](OC(=O)Cc3ccccc3)[C@H]3COC(=O)[C@H]23)OCO4)cc(OC)c1O | 0.00028 µg/mL (≈ 0.00054 µM) | –
COc1cc([C@@H]2c3cc4c(cc3[C@@H](OC(C)=O)[C@H]3COC(=O)[C@H]23)OCO4)cc(OC)c1O | 0.2 µg/mL (≈ 0.452 µM) | 25%
COc1cc([C@@H]2c3cc4c(c(O[C@@H]5O[C@@H](CO)[C@@H](O)[C@H](O)[C@@H]5O)c3C[C@H]3COC(=O)[C@@H]32)OCO4)cc(OC)c1O | 1.1 µg/mL (≈ 1.96 µM) | 25%
COc1cc([C@@H]2c3cc4c(cc3[C@@H](OC(=O)CCC(=O)O)[C@H]3COC(=O)[C@H]23)OCO4)cc(OC)c1O | 1 µg/mL (≈ 2 µM) | 0%
COc1cc([C@@H]2c3cc4c(cc3[C@@H](OC)[C@H]3COC(=O)[C@H]23)OCO4)cc(OC)c1O | 1.1 µg/mL (≈ 2.65 µM) | 25%
CCC(=O)O[C@@H]1c2cc3c(cc2[C@@H](c2cc(OC)c(O)c(OC)c2)[C@H]2C(=O)OC[C@@H]21)OCO3 | 1 µg/mL (≈ 2.19 µM) | 0%
COc1cc([C@@H]2c3cc4c(c(OC)c3C[C@H]3COC(=O)[C@@H]32)OCO4)cc(OC)c1O | 0.001 µg/mL (≈ 0.00241 µM) | 25%
CCO[C@@H]1c2cc3c(cc2[C@@H](c2cc(OC)c(O)c(OC)c2)[C@H]2C(=O)OC[C@@H]21)OCO3 | 1.1 µg/mL (≈ 2.57 µM) | 25%
COc1cc([C@@H]2c3cc4c(c(OC(=O)OCc5ccccc5)c3C[C@H]3COC(=O)[C@@H]32)OCO4)cc(OC)c1O | 0.01 µg/mL (≈ 0.0187 µM) | 25%
COc1cc([C@@H]2c3cc4c(c(OC(C)=O)c3C[C@H]3COC(=O)[C@@H]32)OCO4)cc(OC)c1O | 0.01 µg/mL (≈ 0.0226 µM) | 0%
CCC(=O)Oc1c2c(cc3c1OCO3)[C@@H](c1cc(OC)c(O)c(OC)c1)[C@H]1C(=O)OC[C@@H]1C2 | 0.005 µg/mL (≈ 0.011 µM) | 25%
COc1cc([C@@H]2c3cc4c(cc3[C@@H](OC(=O)c3ccccc3C(=O)O)[C@H]3COC(=O)[C@H]23)OCO4)cc(OC)c1O | 0.8 µg/mL (≈ 1.46 µM) | –
CCS[C@@H]1c2cc3c(cc2[C@@H](c2cc(OC)c(O)c(OC)c2)[C@H]2C(=O)OC[C@@H]21)OCO3 | 1.1 µg/mL (≈ 2.47 µM) | 25%
COc1cc([C@@H]2c3cc4c(c(O)c3C[C@H]3COC(=O)[C@@H]32)OCO4)cc(OC)c1O | 0.09 µg/mL (≈ 0.225 µM) | 0%
COc1cc([C@@H]2c3cc4c(c(O[C@@H]5O[C@H]6CO[C@@H](C)O[C@H]6[C@H](O)[C@@H]5O)c3C[C@H]3COC(=O)[C@@H]32)OCO4)cc(OC)c1O | 2 µg/mL (≈ 3.4 µM) | –
COc1cc([C@@H]2c3cc4c(c(O[C@@H]5O[C@H]6CO[C@@H](c7cccs7)O[C@H]6[C@H](O)[C@@H]5O)c3C[C@H]3COC(=O)[C@@H]32)OCO4)cc(OC)c1O | 2 µg/mL (≈ 3.05 µM) | 25%
CCCC(=O)Oc1c2c(cc3c1OCO3)[C@@H](c1cc(OC)c(O)c(OC)c1)[C@H]1C(=O)OC[C@@H]1C2 | 0.004 µg/mL (≈ 0.0085 µM) | 25%
COc1cc([C@@H]2c3cc4c(cc3[C@@H](O[C@@H]3O[C@@H]5CO[C@@H](C)O[C@H]5[C@H](O)[C@H]3O)[C@H]3COC(=O)[C@H]23)OCO4)cc(OC)c1O [ETOPOSIDE] | 0.12 µg/mL (≈ 0.204 µM) | > 88%
